# Experimental data: ChEMBL document CHEMBL4390654, “Microwave-assisted solid-phase synthesis of antisense acpP peptide nucleic acid-peptide conjugates active against colistin- and tigecycline-resistant E. coli and K. pneumoniae” (Eur J Med Chem, 2019)
# Square brackets hold non-standard residues; d marks the D form. Peptide text beside a SMILES is read from it. * marks the point of attachment. X3 = CC[C@H](C)[C@@H](C(=O)*)N(C(=O)[C@H](CCCNC(=N)N)NC(=O)CCCCCNC(=O)[C@@H](N)CCCNC(=N)N)C(=O)[C@H](CCCNC(=N)N)NC(=O)CCCCCNC(=O)[C@@H](N)CCCNC(=N)N; Ahx = NCCCCCC(=O)O
# Assays:
# [1] = test system: Escherichia coli; experiment: Antibacterial activity against multi-drug resistant Escherichia coli NMI 3548/14 assessed as reduction in microbial growth incubated for 20 hrs; format: functional
# Procedure, shortened: (§1)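 Broth microdilution MIC (modified Hancock protocol) in non-binding polystyrene plates. Inoculum ~2 × 10^5 CFU/mL in Mueller-Hinton broth with Mg²⁺ and Ca²⁺ at 4 mg/L each. Compounds dissolved in water, diluted in 0.01% acetic acid/0.2% BSA (final), added as 10× stocks. Covered plates incubated 20 h at 35 °C (± 2 °C) with 220 rpm circular shaking before MIC read.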
# [2] = test system: Klebsiella pneumoniae; experiment: Antibacterial activity against multi-drug resistant Klebsiella pneumoniae NMI 2697/14 assessed as reduction in microbial growth incubated for 20 hrs; format: functional; procedure, shortened: as §1
# [3] = test system: Klebsiella pneumoniae; experiment: Antibacterial activity against multi-drug resistant Klebsiella pneumoniae NMI 3081/09 assessed as reduction in microbial growth incubated for 20 hrs; format: functional; procedure, shortened: as §1
# [4] = test system: Escherichia coli; experiment: Antibacterial activity against multi-drug resistant Escherichia coli NMI 3898/15 assessed as reduction in microbial growth incubated for 20 hrs; format: functional; conditions: NMI 3898/15, 20 h; procedure, shortened: as §1
# [5] = test system: Escherichia coli; experiment: Antibacterial activity against Escherichia coli ATCC 25922 assessed as reduction in microbial growth incubated for 20 hrs; format: functional; conditions: ATCC 25922, 20 h; procedure, shortened: as §1
# [6] = test system: Escherichia coli; experiment: Antibacterial activity against Escherichia coli lacking a functional SbmA assessed as reduction in microbial growth incubated for 20 hrs
# Procedure, shortened: (§2)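 Broth microdilution MIC after a modified Hancock protocol for cationic peptides, in non-binding polystyrene plates. Inoculum ~2 × 10^5 CFU/mL in Mueller-Hinton broth with Mg²⁺ and Ca²⁺ at 4 mg/L each. Compounds dissolved in water, diluted in 0.01% acetic acid, 0.2% BSA (final), added as 10× aliquots. Covered plates incubated 20 h at 35 °C (± 2 °C) with shaking at 220 rpm. MIC read as lowest inhibiting concentration.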
# [7] = test system: Klebsiella pneumoniae; experiment: Antibacterial activity against Klebsiella pneumoniae ATCC 13883 assessed as reduction in microbial growth incubated for 20 hrs; format: functional; conditions: ATCC 13883, 20 h; procedure, shortened: as §2
# [8] = test system: Pseudomonas aeruginosa; experiment: Antibacterial activity against Pseudomonas aeruginosa PAO1 assessed as reduction in microbial growth incubated for 20 hrs; format: functional; conditions: PAO1, 20 h; procedure, shortened: as §2
# [9] = test system: Acinetobacter baumannii; experiment: Antibacterial activity against Acinetobacter baumannii ATCC 19606 assessed as reduction in microbial growth incubated for 20 hrs; format: functional; conditions: ATCC 19606 = CIP 70.34 = JCM 6841, 20 h; procedure, shortened: as §2
# [10] = test system: Staphylococcus aureus; experiment: Antibacterial activity against Staphylococcus aureus ATCC 29213 assessed as reduction in microbial growth incubated for 20 hrs; format: functional; conditions: ATCC 29213, 20 h; procedure, shortened: as §2
# [11] = Hemolytic activity against RBC (unknown origin) at 100 uM; format: ADME, cell-based, Erythrocyte; conditions: red blood cells (erythrocytes); read-out: Activity
Molecule,MIC [1] [µg/mL],MIC [2] [µg/mL],MIC [3] [µg/mL],MIC [4] [µg/mL],"MIC ([2]; NMI 2697/14, 20 h) [µg/mL]","MIC ([3]; NMI 3081/09, 20 h) [µg/mL]",MIC [5] [µg/mL],MIC [6] [µg/mL],MIC [7] [µg/mL],MIC [8] [µg/mL],MIC [9] [µg/mL],MIC [10] [µg/mL],"MIC ([1]; NMI 3548/14, 20 h) [µg/mL]",hemolysis at 100 µM [11] [%]
GENTAMICIN,2,> 64,2,–,–,–,–,–,–,–,–,–,–,–
O=C(O)c1cn(C2CC2)c2cc(N3CCNCC3)c(F)cc2c1=O [CIPROFLOXACIN],–,–,–,> 32,2,> 32,–,–,–,–,–,–,–,–
CC[C@H](C)[C@H](NC(=O)[C@@H]1CCCN1C(=O)[C@H](CCCNC(=N)N)NC(=O)[C@@H]1CCCN1C(=O)[C@H](Cc1cnc[nH]1)NC(=O)[C@H](CO)NC(=O)[C@@H](NC(=O)[C@@H]1CCCN1C(=O)[C@H](CCCNC(=N)N)NC(=O)[C@@H]1CCCN1C(=O)[C@H](CO)NC(=O)[C@H](Cc1ccc(O)cc1)NC(=O)[C@@H]1CCCN1C(=O)[C@H](CCCNC(=N)N)NC(=O)[C@@H]1CCCN1C(=O)[C@H](CCCNC(=N)N)NC(=O)CCCCCNC(=O)[C@@H](N)CCCNC(=N)N)[C@@H](C)O)C(=O)N[C@@H](CCCNC(=N)N)C(=O)N[C@H](C(=O)N[C@@H](CS)C(=O)N[C@H](C(=O)N[C@@H](CS)C(=O)N[C@H](C(=O)N[C@H](C(=O)N[C@@H](C)C(=O)N[C@@H](CS)C(=O)N[C@@H](C)C(=O)N[C@@H](CS)C(=O)N[C@H](C(N)=O)[C@@H](C)O)[C@@H](C)O)[C@@H](C)O)[C@@H](C)O)C(C)C (H-R[Ahx]RPRPYSPRPTSHPRPIRVCTCTTACACT-NH2),–,–,–,> 64,> 64,8 to 16,> 64,> 64,64,> 64,> 64,> 64,> 64,< 1
CC[C@H](C)[C@H](NC(=O)[C@H](CCCCN)NC(=O)[C@H]([C@@H](C)CC)N(C(=O)[C@H](CCCNC(=N)N)NC(=O)CCCCCNC(=O)[C@@H](N)CCCNC(=N)N)C(=O)[C@H](CCCNC(=N)N)NC(=O)CCCCCNC(=O)[C@@H](N)CCCNC(=N)N)C(=O)N[C@@H](CC(C)C)C(=O)N[C@@H](Cc1ccccc1)C(=O)N[C@@H](CCC(N)=O)C(=O)N[C@@H](CC(N)=O)C(=O)N[C@@H](CCCNC(=N)N)C(=O)N[C@@H](CCCNC(=N)N)C(=O)N[C@@H](CCSC)C(=O)N[C@@H](CCCCN)C(=O)N[C@@H](Cc1c[nH]c2ccccc12)C(=O)N[C@@H](CCCCN)C(=O)N[C@@H](CCCCN)C(=O)N[C@@H](CS)C(=O)N[C@H](C(=O)N[C@@H](CS)C(=O)N[C@H](C(=O)N[C@H](C(=O)N[C@@H](C)C(=O)N[C@@H](CS)C(=O)N[C@@H](C)C(=O)N[C@@H](CS)C(=O)N[C@H](C(N)=O)[C@@H](C)O)[C@@H](C)O)[C@@H](C)O)[C@@H](C)O (X3-KILFQNRRMKWKKCTCTTACACT-NH2),–,–,–,32,≥ 64,16,64,64,> 64,32,16 to 32,> 64,8 to 16,< 1
CN(C)[C@@H]1C(O)=C(C(N)=O)C(=O)[C@@]2(O)C(O)=C3C(=O)c4c(O)cccc4[C@@](C)(O)[C@H]3C[C@@H]12 [TETRACYCLINE],–,–,–,64,16,> 256,–,–,–,–,–,–,8,–
CC[C@@H](C)[C@@H](NC(=O)[C@@H](CCCCN)NC(=O)[C@@H]([C@H](C)CC)N(C(=O)[C@@H](CCCNC(=N)N)NC(=O)CCCCCNC(=O)[C@H](N)CCCNC(=N)N)C(=O)[C@@H](CCCNC(=N)N)NC(=O)CCCCCNC(=O)[C@H](N)CCCNC(=N)N)C(=O)N[C@H](CC(C)C)C(=O)N[C@H](Cc1ccccc1)C(=O)N[C@H](CCC(N)=O)C(=O)N[C@H](CC(N)=O)C(=O)N[C@H](CCCNC(=N)N)C(=O)N[C@H](CCCNC(=N)N)C(=O)N[C@H](CCSC)C(=O)N[C@H](CCCCN)C(=O)N[C@H](Cc1c[nH]c2ccccc12)C(=O)N[C@H](CCCCN)C(=O)N[C@H](CCCCN)C(=O)N[C@H](CSC1CC(=O)N(CCC(=O)NCCOCCOC(=O)N[C@H](CS)C(=O)N[C@@H](C(=O)N[C@H](CS)C(=O)N[C@H](C)C(=O)N[C@@H](C(=O)N[C@H](C)C(=O)N[C@H](CS)C(=O)N[C@@H](C(=O)N[C@H](CS)C(=O)N[C@@H](C(N)=O)[C@H](C)O)[C@H](C)O)[C@H](C)O)[C@H](C)O)C1=O)C(N)=O (some centres not stated),–,–,–,8,64,16,8,8,16,8,4,32,8,1.6
CC[C@@H](C)[C@@H](NC(=O)[C@H]1CCCN1C(=O)[C@@H](CCCNC(=N)N)NC(=O)[C@H]1CCCN1C(=O)[C@@H](Cc1cnc[nH]1)NC(=O)[C@@H](CO)NC(=O)[C@H](NC(=O)[C@H]1CCCN1C(=O)[C@@H](CCCNC(=N)N)NC(=O)[C@H]1CCCN1C(=O)[C@@H](CO)NC(=O)[C@@H](Cc1ccc(O)cc1)NC(=O)[C@H]1CCCN1C(=O)[C@@H](CCCNC(=N)N)NC(=O)[C@H]1CCCN1C(=O)[C@@H](CCCNC(=N)N)NC(=O)CCCCCNC(=O)[C@H](N)CCCNC(=N)N)[C@H](C)O)C(=O)N[C@H](CCCNC(=N)N)C(=O)N[C@@H](C(N)=O)C(C)C,–,–,–,> 64,> 64,> 64,> 64,> 64,> 64,> 64,> 64,> 64,> 64,< 1
C[C@@H](O)[C@H]1C(=O)N2C(C(=O)O)=C(SCCNC=N)C[C@H]12 [IMIPENEM ANHYDROUS],–,–,–,0.5,4,32,–,–,–,–,–,–,2,–
CO/N=C(\C(=O)N[C@@H]1C(=O)N2C(C(=O)O)=C(COC(C)=O)CS[C@H]12)c1csc(N)n1 [CEFOTAXIME],–,–,–,16,> 32,> 32,–,–,–,–,–,–,16,–
